This is a sample that favours compounds with a hit; in the whole collection about 3.5% have one here.
MrgX1 PAM – allosterically activates human MrgX1 receptor signaling; MrgX1-HEK293, Fluo-4 calcium flux, FDSS; stronger effect = higher value; B-score at 10 µM; 0.63% of 310,000 active; AID 588675;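 active = plate-corrected calcium response at least 3 library SD above typical, normal starting fluorescence, not activating the receptor alone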;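 note: compound read alongside a low EC10 to EC30 dose of BAM8-22 agonist; peak minus trough fluorescence over baseline measured at the second addition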
Target sequence (Q96LB2 whole entry, looked up): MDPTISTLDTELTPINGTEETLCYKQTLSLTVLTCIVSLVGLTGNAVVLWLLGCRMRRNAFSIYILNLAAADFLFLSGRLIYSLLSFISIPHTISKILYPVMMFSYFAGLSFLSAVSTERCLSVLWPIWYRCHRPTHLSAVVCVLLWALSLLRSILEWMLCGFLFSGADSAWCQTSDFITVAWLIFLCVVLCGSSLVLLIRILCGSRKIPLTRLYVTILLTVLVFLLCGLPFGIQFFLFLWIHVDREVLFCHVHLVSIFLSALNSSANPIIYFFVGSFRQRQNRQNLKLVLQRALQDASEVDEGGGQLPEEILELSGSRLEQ
MrgX1 ag – activates human MrgX1 receptor signaling; MrgX1-HEK293 cells, Fluo-4 calcium fluorescence, agonist mode; stronger effect = higher value; B-score at 10 µM; 0.44% of 310,000 active; AID 588627;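 active = calcium response B-score plate-corrected fluorescence ratio at least 3 library SD, with starting fluorescence B-score inside 5 SD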
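Material: MrgX1-expressing HEK293 cells / Dosing: compound as first of three additions / Incubation: overnight seeding, then 1 h dark dye loading / Signal: Fluo-4 NW calcium fluorescence / Evaluation: B-scored fluorescence response ratio / Benchmarks: positive and negative control wells on each plate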
RGS4 block – human RGS4 inhibition; P49798; HEK293 M3R/RGS4 inducible, Fluo-4 calcium flux; stronger effect = higher value; triggered by carbachol at its EC20; B-score at 10 µM; 0.45% of 310,000 active; AID 463165;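 active = B-score, a plate-corrected calcium signal, over three deviations above library mean, with baseline fluorescence within five deviations of library mean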;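 note: RGS4 expression induced by doxycycline in cells with stable M3 receptor; B-score is computed from the integrated fluorescence ratio over baseline after carbachol; higher B-score means a larger calcium signal and so more RGS4 inhibition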
Target sequence (P49798 whole entry, looked up): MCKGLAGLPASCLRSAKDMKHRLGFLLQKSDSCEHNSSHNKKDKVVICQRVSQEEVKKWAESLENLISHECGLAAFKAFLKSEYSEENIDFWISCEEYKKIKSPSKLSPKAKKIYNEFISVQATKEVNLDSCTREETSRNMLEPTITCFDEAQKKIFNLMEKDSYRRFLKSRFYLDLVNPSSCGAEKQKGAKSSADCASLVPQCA
MrgX1 antag – human MrgX1 receptor antagonism, primary screen; MRGX1-HEK293 calcium flux, Fluo-4, BAM8-22 antagonism; stronger effect = lower value; B-score at 10 µM; 1.3% of 310,000 active; AID 588676;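 active = calcium-response B-score plate-corrected more than 3 library SD below zero, starting fluorescence within 5 deviations, no agonist response on first addition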;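 note: peak minus trough fluorescence over baseline after final BAM8-22 challenge near maximal dose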
RGS4 pot – RGS4 potentiation or activation | AID 463111 | 0.92% of 310,000 active | HEK293 M3R/inducible RGS4, carbachol calcium flux Fluo4; stronger effect = lower value | B-score at 10 µM;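 active = B-score of the integrated calcium signal more than 4 SD below the library mean, with starting fluorescence not abnormally high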;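 note: negative B-score means reduced calcium response which marks RGS4 activation or potentiation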
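Material: Inducible-RGS4 HEK293 cells carrying M3 receptor; also added: carbachol at ECmax as muscarinic agonist stimulus; incubation: compound preincubation 20 min at room temperature before agonist; signal: Fluo4-AM (2 µM) calcium-flux fluorescence, kinetic read; measure: integrated calcium ratio converted to B score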
MrgX1 antag conf – reconfirmed antagonist of human MrgX1 receptor signaling. shares compounds with MrgX1 antag. MrgX1-HEK293, BAM8-22 calcium flux, Fluo-4; stronger effect = lower value. remaining BAM8-22 calcium response % of control (stronger effect = lower value), % at 10 µM. 19% of 2,300 active;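 active = remaining agonist calcium response no higher than 100% minus 3 SD of agonist-only control wells, with starting fluorescence near control levels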;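 note: agonist BAM8-22 given at a near maximal EC90 to ECmax level; peak minus minimum fluorescence divided by baseline after agonist addition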
HEK293 Ca flux – counter-screen for MrgX1 antagonists: effect in parental HEK293 cells. 2% of 4,000 active. Fluo-4 calcium fluorescence, FDSS. fluorescence ratio F(max-min)/F0 at 10 µM. AID 624111. shares compounds with MrgX1 antag;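 active = duplicate-averaged calcium fluorescence ratio at least three times the standard deviation of buffer wells, a nonspecific response in parental cells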
HEK293 Ca counter – MrgX1 allosteric activator counter-screen hit in parental HEK293 cells. shares compounds with MrgX1 antag. fluorescence ratio F(max-min)/F0 at 10 µM. parental HEK293 calcium flux, Fluo-4 fluorescence ratio; stronger effect = higher value. 0.4% of 4,000 active;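 active = calcium fluorescence ratio, averaged over duplicates, at least 3 SD of the buffer-well ratio, meaning a nonspecific response in receptor-free cells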;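 note: untransfected parental HEK293 lacking MrgX1 used as counterscreen for MrgX1 allosteric activators; fluorescence change taken during the second addition on a kinetic imager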
HEK293 Ca cntr2 – activity in parental HEK293 cells lacking MrgX1 receptor | 8.7% of 4,000 active | fluorescence ratio F(max-min)/F0 at 10 µM | shares compounds with MrgX1 antag | Fluo-4 calcium fluorescence (FDSS); stronger effect = higher value;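 active = calcium fluorescence ratio at least three times the spread of buffer wells, meaning a non-specific response in parental cells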
Starred values were filed as active, the others as inactive; i = inactive; · = not tested or not shown.

SMILES	MrgX1 PAM	MrgX1 ag	RGS4 block	MrgX1 antag	RGS4 pot	MrgX1 antag conf	HEK293 Ca flux	HEK293 Ca counter	HEK293 Ca cntr2
CCc1cc(=O)oc2cc(OC(C)=O)cc(OC(C)=O)c12	i	i	i	-8.3*	i	i	i	i	i
COc1ccc(OC)c(S(=O)(=O)Nc2cc(C(=O)O)ccc2N2CC3CC(C2)c2cccc(=O)n2C3)c1 (centres undefined)	i	i	i	i	i	·	·	·	·
Cc1nn(C)c(C)c1CNC(=O)c1nn2c(c1Cl)NC(c1cccs1)CC2C(F)(F)F (centres undefined)	i	i	i	-8.7*	i	i	i	i	i
CC1CCC2(CC1)NC(=O)N(CC(=O)Nc1cccc(S(=O)(=O)N3CCOCC3)c1)C2=O (centres undefined)	i	i	i	i	i	·	·	·	·
CC(C)(C)C(=O)/C=c1\[nH]c(=O)/c(=C\c2ccc(F)cc2)s1	i	i	i	i	i	·	·	·	·
CC(C)CC(=O)O/N=C1\C(=O)N(c2ccccc2)c2ccccc21	i	i	i	i	i	·	·	·	·
O=C(COc1ccc(CO)cc1Cl)Nc1ccc(F)cc1	i	i	i	-6.6*	i	85%*	i	i	i
O=C(NC1CCCN(Cc2ccc(Cl)cc2)C1)c1ccoc1 (centres undefined)	i	i	i	i	i	·	·	·	·
CC(OC(=O)c1ccc(S(=O)(=O)NCc2ccco2)cc1)C(=O)Nc1ccc(Cl)cn1 (centres undefined)	i	i	i	-6.5*	i	i	i	i	i
CC(=O)Nc1nc(C(=O)O)cs1	i	i	i	-4.9*	i	81%*	i	i	i
Cc1cc(C)c(C#N)c(SCCN2CCOCC2)n1	i	i	i	i	i	·	·	·	·
CCOC(=O)CC1C(=O)NCCN1Cc1cccc(C(F)(F)F)c1 (centres undefined)	i	i	i	-4.7*	i	i	i	i	i
COc1ccccc1N1CCN(CC(O)c2ccc3cc[nH]c3c2)CC1 (centres undefined)	i	i	i	-9.8*	i	i	i	i	i
CC(C)NC(=O)C(c1ccc(F)cc1)N(C(=O)CCC(=O)Nc1ccccn1)C1CCCCC1 (centres undefined)	i	i	i	i	i	·	·	·	·
CSc1nc2ccc(NC(=O)C3CCCO3)cc2s1 (centres undefined)	i	i	i	-6.8*	i	i	i	i	i
Clc1ccc(OCCN2CCOCC2)cc1	i	i	i	i	i	·	·	·	·
CCOc1ccc(NC(=O)CN2CCN(c3ccc(F)cc3)CC2)cc1	i	i	i	-5.5*	i	i	i	i	i
CCN1C(=O)c2cccc3c(S(=O)(=O)Nc4ccccc4)ccc1c23	i	i	i	-6.9*	i	i	i	i	i
Cc1cc(F)ccc1S(=O)(=O)Nc1ccc(O)c(Sc2ncn[nH]2)c1	i	i	i	i	i	·	·	·	·
CC(Sc1ccccc1)C(=O)NCC1COc2ccccc2O1 (centres undefined)	i	i	i	i	i	·	·	·	·
COc1ccccc1NC(=S)N1CCCCCC1	i	i	i	i	i	·	·	·	·
COc1cccc(CC2(CO)CCCN(Cc3cn[nH]c3-c3ccccc3)C2)c1 (centres undefined)	i	i	i	-5*	i	72%*	i	i	i
CC(=O)Nc1ccccc1Nc1nc(NCCO)nc(N2CCCC2)n1	i	i	i	-8.3*	i	i	i	i	i
O=S1(=O)c2ccccc2Nc2ccccc21	i	i	i	i	i	·	·	·	·
O=S(=O)(/C=C/c1cccc(Br)c1)N1CCOCC1	i	i	i	i	i	·	·	·	·
SMILES	MrgX1 PAM	MrgX1 ag	RGS4 block	MrgX1 antag	RGS4 pot	MrgX1 antag conf	HEK293 Ca flux	HEK293 Ca counter	HEK293 Ca cntr2
O=C1C2CCCN2C(c2ccc(Br)cc2)N1c1ccc(F)cc1 (centres undefined)	i	i	i	-5.7*	i	i	i	i	i
CCN(CC)c1ccc2c(Cl)c(Br)c(=O)oc2c1	i	i	i	-14*	i	i	0.037*	i	i
Cc1cccc(NC(=O)COc2ccccc2C(=O)NC(C)c2ccccc2)c1 (centres undefined)	i	i	i	i	i	·	·	·	·
Cc1nc(-c2ccccc2)sc1C1(C)CC(c2cccc(F)c2)=NO1 (centres undefined)	i	i	i	i	i	·	·	·	·
O=C(NCCN1CCN(C(=O)Nc2ccccc2)CC1)Nc1ccccc1	i	i	i	-6.1*	i	i	i	i	i
CCOC(=O)c1c(Nc2ccccc2OCCOC)n[nH]c1C	i	i	i	i	i	·	·	·	·
Cc1ccc(/C=C2\SC(=S)N(C3CCS(=O)(=O)C3)C2=O)o1 (centres undefined)	i	i	i	i	i	·	·	·	·
CCCc1cc(=O)oc2cc(C)cc(OCC(=O)NC(Cc3ccc(Cl)cc3)C(=O)O)c12 (centres undefined)	i	i	i	i	i	·	·	·	·
CCOC(=O)c1cnc(Nc2nc3ccccc3o2)nc1CSc1nnc(C)s1	i	i	i	-5.3*	i	i	i	i	i
COc1ccc(N2CCN(Cc3cc(=O)c(OCC(=O)Nc4ccccc4)co3)CC2)cc1	i	i	i	i	i	·	·	·	·
COc1ccc(-c2csc(NC(=O)c3cccc(S(=O)(=O)N4CCN(C)CC4)c3)n2)cc1	i	i	i	-5.8*	i	i	i	i	i
CCc1ccccc1NC(=O)[C@@H]1CCC(=O)N1C1OC(=O)c2ccccc21 (some centres undefined)	i	i	i	-8.1*	i	85%*	i	i	i
Cc1cc(NC(=O)CCCC(=O)O)nc(C)n1	i	i	i	-6.4*	i	i	i	i	i
CC(NC(=O)Cn1cnnn1)C12CC3CC(CC(C3)C1)C2 (centres undefined)	i	i	i	-6.8*	i	i	i	i	i
O=S(=O)(NCC1CCN(Cc2ccccc2)CC1)c1ccccc1C(F)(F)F	i	i	i	i	i	·	·	·	·

Assay outcomes: PubChem, Johns Hopkins Ion Channel Center
